# Experimental data as given in ChEMBL document CHEMBL1133709, “Acyclic analogues of deoxyadenosine 3',5'-bisphosphates as P2Y(1) receptor antagonists” (J Med Chem, 2000).
# Activity calls are given as the source filed them. The calls are words filed in the database; no cut-off is given here.
# Tests used:
# [1] = system: Meleagris gallopavo; assay: Antagonism of PLC stimulation elicited by 30(nM) 2-Me SADP in turkey RBC; format: functional; design: concentration or dose not given beside the values; settings: dose or concentration not given here
# Outline: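 Turkey erythrocytes labeled 18–24 h with 2-[3H]myo-inositol at 37 °C; ghost membranes with 1 μM GTPγS and test compound combined with 30 nM 2-MeSADP, 5 min at 30 °C, Hepes pH 7.0. [3H]inositol phosphates separated by anion exchange. IC50 for 50% inhibition of agonist response; at least three experiments, different membrane preparations, duplicate or triplicate assays.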
# [2] = biological target: P2Y purinoceptor 1 (Meleagris gallopavo) (UniProt P49652); assay: P2Y purinoceptor 1 mediated PLC stimulation in turkey RBC, NE represents no effect
# Outline: (§1)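 Compound alone added to [3H]inositol-labeled turkey erythrocyte ghosts (~175 μg protein) with 1 μM GTPγS in Hepes pH 7.0 medium, 5 min at 30 °C. Total [3H]inositol phosphates quantified by anion-exchange chromatography. EC50 from four-parameter logistic fit, 3–8 independent curves. Efficacy relative to a maximal 2-MeSADP concentration in the same experiment; NE = no effect at 100 μM.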
# [3] = Antagonism of PLC stimulation elicited by 10(nM) 2-Me SADP in turkey RBC; format: functional, Meleagris gallopavo
# [4] = system: Meleagris gallopavo; assay: Tested in vitro for effective concentration required for stimulation of phospholipase C (PLC) against [3H]inositol labeled Turkey Erythrocyte P2Y purinoceptor 1; format: functional; outline: as §1
# [5] = biological target: P2Y purinoceptor 1 (Meleagris gallopavo) (UniProt P49652); assay: In vitro agonistic activity was determined for stimulation of PLC at Turkey erythrocyte P2Y purinoceptor 1; format: functional; outline: as §1
# Chain of P2Y purinoceptor 1 (Meleagris gallopavo) (P49652 whole entry): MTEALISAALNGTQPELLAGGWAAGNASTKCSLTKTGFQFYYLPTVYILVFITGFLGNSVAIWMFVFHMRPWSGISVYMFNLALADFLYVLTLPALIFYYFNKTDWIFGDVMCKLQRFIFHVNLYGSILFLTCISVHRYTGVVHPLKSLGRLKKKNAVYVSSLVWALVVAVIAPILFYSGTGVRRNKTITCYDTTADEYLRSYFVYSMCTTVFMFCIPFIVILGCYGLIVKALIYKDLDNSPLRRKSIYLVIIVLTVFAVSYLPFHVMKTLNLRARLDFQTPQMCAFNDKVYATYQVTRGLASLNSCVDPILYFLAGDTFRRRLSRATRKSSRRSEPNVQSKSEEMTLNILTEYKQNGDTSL
Structure (SMILES),inhibition [1],PLC stimulation [2],IC50 [3],EC50 [4],Increase [5]
CNc1nc(Cl)nc2c1ncn2[C@H]1C[C@H](OP(=O)(O)O)[C@@H](COP(=O)(O)O)O1,95%,inactive,0.206 µM,–,–
CNc1nc(Cl)nc2c1ncn2CC(=O)N(CCOP(=O)(O)O)CCOP(=O)(O)O,89%,inactive,14 µM,–,–
CNc1nc(Cl)nc2c1ncn2[C@@H]1C[C@H](COP(=O)(O)O)[C@H](OP(=O)(O)O)C1,95%,inactive,0.206 µM,–,–
CNc1ncnc2c1ncn2CCCC(COP(=O)(O)O)COP(=O)(O)O,68%,inactive,> 30 µM,–,–
Nc1nc(Cl)nc2c1ncn2CCC(COP(=O)(O)O)COP(=O)(O)O,94%,inactive,7.57 µM,–,–
CNc1ncnc2c1ncn2C/C=C\CC(COP(=O)(O)O)COP(=O)(O)O (stereo in doubt; 15) [listing 1 of 2 here],–,–,> 50 µM,–,–
CNc1ncnc2c1ncn2CCCCCC(COP(=O)(O)O)COP(=O)(O)O,56%,inactive,100 µM,–,–
CNc1ncnc2c1ncn2C/C=C\CC(COP(=O)(O)O)COP(=O)(O)O (stereo in doubt; 16) [listing 1 of 2 here],54%,inactive,–,–,–
CNc1nc(Cl)nc2c1ncn2CCC(COP(=O)(O)O)COP(=O)(O)O,99%,inactive,0.84 µM,–,–
CNc1ncnc2c1ncn2C/C=C\CC(COP(=O)(O)O)COP(=O)(O)O (stereo in doubt; 15) [listing 2 of 2 here],77%,inactive,–,–,–
Nc1ncnc2c1ncn2CCC(COP(=O)(O)O)COP(=O)(O)O,63%,inactive,> 50 µM,–,–
CNc1ncnc2c1ncn2[C@@H]1C[C@H](COP(=O)(O)O)[C@H](OP(=O)(O)O)C1,99%,inactive,0.331 µM,–,–
CNc1ncnc2c1ncn2CCCCC(COP(=O)(O)O)COP(=O)(O)O,65%,inactive,> 50 µM,–,–
CNc1ncnc2c1ncn2C/C=C\CC(COP(=O)(O)O)COP(=O)(O)O (stereo in doubt; 16) [listing 2 of 2 here],–,–,100 µM,–,–
CNc1ncnc2c1ncn2CCC(COP(=O)(O)O)COP(=O)(O)O,100%,inactive,1.6 µM,–,–
CNc1ncnc2c1ncn2[C@H]1C[C@H](OP(=O)(O)O)[C@@H](COP(=O)(O)O)O1,–,inactive,–,–,–
CNc1nc(Cl)nc2c1ncn2CC(=O)Nc1cc(CP(=O)(O)O)cc(CP(=O)(O)O)c1,94%,inactive,15.5 µM,–,–
Nc1ncnc2c1ncn2[C@@H]1C[C@H](COP(=O)(O)O)[C@H](OP(=O)(O)O)C1,73%,–,2.53 µM,7.21 µM,27%
Nc1ncnc2c1ncn2[C@H]1C[C@H](OP(=O)(O)O)[C@@H](COP(=O)(O)O)O1,87%,–,5.76 µM,6.29 µM,–
